Screens as filed in PubChem.
The full list was thinned out, with hits kept by preference.
E-selectin induc = E-selectin induction in HUVECs, primary screen, imaging, HUVEC, immunofluorescence imaging, single point. P16581. 260,000 tested, 0.37% active. AID 686992, 2013. activation, % at 7.58 µM. normalized: neutral wells 0, TNF-alpha wells 100;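 active = mean E-selectin-positive cell signal at least 10% of the positive control, reached in at least 60% of replicates, without over 20% cell loss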
Target sequence (P16581 whole entry, looked up): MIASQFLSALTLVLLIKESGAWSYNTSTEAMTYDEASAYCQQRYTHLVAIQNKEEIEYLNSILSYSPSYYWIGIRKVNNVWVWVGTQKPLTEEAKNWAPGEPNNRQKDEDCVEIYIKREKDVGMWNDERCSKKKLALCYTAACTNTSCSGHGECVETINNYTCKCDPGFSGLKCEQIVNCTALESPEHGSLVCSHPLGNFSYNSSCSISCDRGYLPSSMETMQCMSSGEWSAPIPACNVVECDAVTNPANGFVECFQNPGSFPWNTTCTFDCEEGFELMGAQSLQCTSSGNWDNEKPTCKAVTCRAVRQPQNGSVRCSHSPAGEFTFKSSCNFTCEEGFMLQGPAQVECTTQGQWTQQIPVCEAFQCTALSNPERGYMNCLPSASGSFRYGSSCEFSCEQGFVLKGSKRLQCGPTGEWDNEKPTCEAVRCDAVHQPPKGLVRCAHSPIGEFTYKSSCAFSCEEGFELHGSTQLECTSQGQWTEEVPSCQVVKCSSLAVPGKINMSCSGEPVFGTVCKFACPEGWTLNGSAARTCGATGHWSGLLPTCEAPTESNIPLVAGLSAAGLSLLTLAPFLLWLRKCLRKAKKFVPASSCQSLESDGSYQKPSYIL
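System: HUVEC / Compound: single concentration / Signal: immunofluorescence imaging / Read-out: percent E-selectin-positive cells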
* = called active by the depositor.

COCCN(C(=O)c1csnn1)C(C(=O)NC1CCCCC1)c1ccccc1 (configuration not stated) was read as E-selectin induc -0.2.
For COc1cc(C2SCCS2)cc(Br)c1Oc1ncccc1[N+](=O)[O-] the results were E-selectin induc 60.6*.
For CS(=O)(=O)NCCNc1cc(Cl)ccc1[N+](=O)[O-] the results were E-selectin induc 95.1*.
`C[C@H]1CN([C@@H](C)CO)C(=O)Cc2cc(NC(=O)Nc3ccc(F)cc3)ccc2O[C@@H]1CN(C)S(=O)(=O)c1cn(C)cn1` gave E-selectin induc -16.2.
`O=C(CN1CCOCC1)N1CC(=O)N2[C@@H](CO)[C@H](c3ccc(/C=C/c4ccccc4)cc3)[C@@H]2C1` gave E-selectin induc -0.5.
`Cc1noc(C)c1NC(=O)Nc1ccc2c(c1)CC(=O)N([C@H](C)CO)C[C@H](C)[C@@H](CN(C)Cc1ccccc1)O2` gave E-selectin induc 0.8.
`O=C1c2ccccc2C(=O)C1c1ccc(Br)cc1` gave E-selectin induc -0.3.
C[C@H]1CN([C@@H](C)CO)C(=O)c2ccccc2-c2ccccc2CO[C@H]1CN(C)C(=O)Oc1ccccc1 was read as E-selectin induc -0.1.
Screening O=C(COC(=O)c1ccc(O)cc1)Nc1ccc2[nH]c(=O)[nH]c2c1 returned E-selectin induc 0.1.
`O=S(=O)(NCc1csc(-c2cccs2)n1)c1cccc(C(F)(F)F)c1` gave E-selectin induc 60.5*.
`CCCSc1nc2c(c(=O)n(C)c(=O)n2C)n1C` gave E-selectin induc 2.1.
`CCN1[C@@H]2Cn3c(ccc(/C=C/c4ccccc4)c3=O)[C@H]1[C@@H](C(=O)NC1Cc3ccccc3C1)[C@@H]2CO` gave E-selectin induc 2.1.
For C[C@@H]1CN([C@H](C)CO)C(=O)c2cc(NC(=O)CCC(F)(F)F)ccc2O[C@H]1CN(C)S(=O)(=O)c1ccccc1 the results were E-selectin induc -0.4.
`CCNC(=O)c1cc2c(c(-c3cccc(-c4cccc(F)c4)c3)n1)[C@@H](CCO)N([S@](=O)C(C)(C)C)C2` gave E-selectin induc 0.0.
C[C@H]1CN([C@@H](C)CO)C(=O)c2cc(NC(=O)c3ccncc3)ccc2O[C@H]1CN(C)Cc1ccncc1 was read as E-selectin induc -0.2.
For O=C(C[C@H]1CC[C@H]2[C@@H](COC[C@@H](O)CN2C(=O)c2ccc(F)cc2)O1)Nc1ccc(-c2ccccc2)cc1 the results were E-selectin induc 0.3.
COc1ccc2c3c([nH]c2c1)[C@@H](CO)N(C(=O)Nc1ccccc1F)CC31CN(C(C)=O)C1 was read as E-selectin induc 0.2.
`O=C(COC(=O)c1ccc(Br)o1)Nc1ccc2[nH]c(=O)[nH]c2c1` gave E-selectin induc 26.7*.
For Cc1nc(CNS(=O)(=O)c2ccc3ccccc3c2)cs1 the results were E-selectin induc 1.9.
`COc1ccc(CN(C)C[C@@H]2OCCCC[C@@H](C)Oc3ccc(NC(=O)CCCN(C)C)cc3C(=O)N([C@H](C)CO)C[C@@H]2C)cc1` gave E-selectin induc 1.4.
`CCCNC(=O)N1C[C@@H]2[C@H](c3ccccc31)[C@H](CO)N2Cc1ccc2c(c1)OCO2` gave E-selectin induc -0.5.
Cn1c(=O)c2c(nc(SCC(=O)N3CCOCC3)n2C)n(C)c1=O was read as E-selectin induc 0.0.
`COCCNC(=O)[C@H]1[C@H](CO)[C@H]2Cn3c(ccc(-c4ccccc4)c3=O)[C@@H]1N2C` gave E-selectin induc 0.6.
`CN1C(=O)c2cc(NC(=O)Nc3ccccc3Cl)ccc2OC[C@@H]2O[C@H](CC(=O)NCCCN3CCOCC3)CC[C@@H]21` gave E-selectin induc -0.2.
`CCC(=O)Nc1ccc2c(c1)C(=O)N(C)[C@H]1CC[C@H](CC(=O)NCCCN(C)C)O[C@@H]1CO2` gave E-selectin induc -0.1.
For CO[C@H]1CN(C)C(=O)c2ccc(NC(C)=O)cc2OC[C@@H](C)N(CC2CC2)C[C@@H]1C the results were E-selectin induc -0.1.
Screening CO[C@@H]1CN(C)C(=O)c2ccc(NC(=O)c3ccc(F)cc3)cc2OC[C@H](C)N(C(=O)CC2CC2)C[C@H]1C returned E-selectin induc 0.1.
COc1cccc(CNC(=O)[C@@H]2[C@@H](CO)[C@@H]3Cn4c(cccc4=O)[C@H]2N3C(=O)C2CCC2)c1 was read as E-selectin induc 0.0.
C[C@H](CO)N1C[C@H](C)[C@@H](CN(C)C)Oc2ccc(NC(=O)Nc3ccc4c(c3)OCO4)cc2CC1=O was read as E-selectin induc 2.6.
`C[C@H]1CN([C@@H](C)CO)C(=O)Cc2cc(NC(=O)C3CCCCC3)ccc2O[C@H]1CN(C)C(=O)NC1CCCCC1` gave E-selectin induc 307.0*.
For N#Cc1ccc(Nc2nc(-c3ccccc3)cs2)cc1 the results were E-selectin induc -0.7.
`CCOC(=O)c1sc(NC(=O)CN2C(=O)C3CC=CCC3C2=O)nc1C` (configuration not stated) gave E-selectin induc 150.5*.
For CN1C(=O)c2cc(NC(=O)NC3CCCC3)ccc2OC[C@@H]2O[C@H](CC(=O)NC3CCC3)CC[C@H]21 the results were E-selectin induc 0.2.
Screening C[C@@H]1CN([C@H](C)CO)C(=O)Cc2cc(NC(=O)Nc3ccc4c(c3)OCO4)ccc2O[C@H]1CN(C)Cc1ccc(Cl)c(Cl)c1 returned E-selectin induc 299.9*.
For C[C@H]1CN([C@@H](C)CO)C(=O)CCCn2nncc2CO[C@H]1CN(C)C(=O)CCCN(C)C the results were E-selectin induc 0.4.
`CC1CCC(NC(=O)CCN2C(=O)C3CC=CCC3C2=O)CC1` (configuration not stated) gave E-selectin induc -0.5.
COc1ccc(CN(C)C[C@H]2Oc3ccc(NC(=O)c4ccncc4)cc3C(=O)N([C@H](C)CO)C[C@@H]2C)cc1 was read as E-selectin induc 47.5*.
COc1ccc(/C=C2/SC(=S)N(CC(=O)O)C2=O)cc1OCc1ccc(Cl)cc1 was read as E-selectin induc -0.1.
`C[C@@H]1CN([C@H](C)CO)C(=O)c2c(c3ccccc3n2C)-c2ccccc2CO[C@@H]1CN(C)C(=O)c1ccncc1` gave E-selectin induc 0.3.
For Cc1ccc(NCc2nnc(SCC(=O)NNC(=O)Cc3ccccc3)n2C)cc1 the results were E-selectin induc -0.1.
`CC(C)NC(=O)Nc1ccc2c(c1)CC(=O)N([C@H](C)CO)C[C@H](C)[C@H](CN(C)Cc1ccc(Cl)c(Cl)c1)O2` gave E-selectin induc 59.0*.
`COc1ccc(NC(=O)Nc2ccc3c(c2)CC(=O)N([C@H](C)CO)C[C@H](C)[C@H](CN(C)C(=O)NC(C)C)O3)cc1` gave E-selectin induc 0.1.
Screening C[C@@H]1CN([C@@H](C)CO)C(=O)c2cc(NC(=O)C3CCCCC3)ccc2O[C@@H]1CN(C)C(=O)Nc1ccc2c(c1)OCO2 returned E-selectin induc -1.2.
`Cc1cccc(NC(=O)c2ccc(S(=O)(=O)N3CCCCC3)cc2)c1` gave E-selectin induc 0.0.
